Test results published in ChEMBL document CHEMBL5724801, “EUbOPEN Chemogenomics Library - Multiplex” (2024).
Several values for one entry are separate records, joined by “and”; a condition that tells them apart may be missing. Identical values can stand only once.

Tested on: U2OS
Experiment: Multiplex assay against U2OS
Type: toxicity, cell-based
Settings: human
Outline: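 Live cells were stained at seeding with Hoechst33342, BioTracker Green Microtubule Cytoskeleton Dye, MitoTracker Red and Annexin V Alexa Fluor 680. Following compound addition, they were imaged on a CQ1 microscope at 37°C and 5% CO2 and gated by CellPathfinder machine learning into Hoechst high-intensity objects or normal cells, with normal cells split into healthy, pyknosed or fragmented nuclei and pyknosed cells into mitotic or apoptotic. Tubulin, mitochondrial-mass and membrane-permeability phenotypes are per cents of healthy-nucleus cells.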

[1] = 12 h, 1 µM, compound concentration 1 uM
[2] = 12 h, 10 µM, compound concentration 10 uM
[3] = 24 h, 1 µM, compound concentration 1 uM
[4] = 24 h, 10 µM, compound concentration 10 uM
[5] = 48 h, 1 µM, compound concentration 1 uM
[6] = 48 h, 10 µM, compound concentration 10 uM

`COc1cc2nc(N3CCN(C(=O)c4ccco4)CC3)nc(N)c2cc1OC.Cl` [PRAZOSIN HYDROCHLORIDE] was tested, and the “Population Apoptotic (%)” value [1] was 88% and 94%, the “Population Fragmented Nuclei (%)” value [1] was 21% and 18% and the “Population Healthy Nuclei (%)” value [1] was 70% and 69%. The “Population Hoechst High Intensity Objects (%)” value [1] was 2% and 1%, the “Population Membrane Permeable-Phenotype (%)” value [1] was 4% and 5% and the “Population Mitochondria Different-Phenotype (%)” value [1] was 2% and 7%. The “Population Mitotic Cells (%)” value [1] was 11% and 5%, the “Population Normal (%)” value [1] was 97% and 98% and the “Population Pyknosed Nuclei (%)” value [1] was 7% and 12%. For the same compound, the “Population Tubulin-Different-Phenotype (%)” value [1] was 1% and 8%, the “Total Cell Count” value [1] was 235 and 159 and the “Population Apoptotic (%)” value [2] was 86% and 72%. For the same compound, the “Population Fragmented Nuclei (%)” value [2] was 25% and 15%, the “Population Healthy Nuclei (%)” value [2] was 67% and 74% and the “Population Hoechst High Intensity Objects (%)” value [2] was 3% and 0%. For the same compound, the “Population Membrane Permeable-Phenotype (%)” value [2] was 12% and 4%, the “Population Mitochondria Different-Phenotype (%)” value [2] was 2% and 5% and the “Population Mitotic Cells (%)” value [2] was 13% and 27%. The “Population Normal (%)” value [2] was 96% and 99%, the “Population Pyknosed Nuclei (%)” value [2] was 7% and 9% and the “Population Tubulin-Different-Phenotype (%)” value [2] was 6% and 7%. For the same compound, the “Total Cell Count” value [2] was 216 and 114, the “Population Apoptotic (%)” value [3] was 95% and 100% and the “Population Fragmented Nuclei (%)” value [3] was 22% and 15%. The “Population Healthy Nuclei (%)” value [3] was 69% and 74%, the “Population Hoechst High Intensity Objects (%)” value [3] was 1% and 0% and the “Population Membrane Permeable-Phenotype (%)” value [3] was 8% and 10%. For the same compound, the “Population Mitochondria Different-Phenotype (%)” value [3] was 2% and 5%, the “Population Mitotic Cells (%)” value [3] was 4% and 0% and the “Population Normal (%)” value [3] was 98% and 100%. For the same compound, the “Population Pyknosed Nuclei (%)” value [3] was 7% and 10%, the “Population Tubulin-Different-Phenotype (%)” value [3] was 4% and 9% and the “Total Cell Count” value [3] was 273 and 188. The “Population Apoptotic (%)” value [4] was 78% and 85%, the “Population Fragmented Nuclei (%)” value [4] was 23% and 13% and the “Population Healthy Nuclei (%)” value [4] was 68% and 71%. For the same compound, the “Population Hoechst High Intensity Objects (%)” value [4] was 2% and 1%, the “Population Membrane Permeable-Phenotype (%)” value [4] was 8% and 7% and the “Population Mitochondria Different-Phenotype (%)” value [4] was 6% and 5%. For the same compound, the “Population Mitotic Cells (%)” value [4] was 21% and 14%, the “Population Normal (%)” value [4] was 97% and 98% and the “Population Pyknosed Nuclei (%)” value [4] was 7% and 15%. For the same compound, the “Population Tubulin-Different-Phenotype (%)” value [4] was 6% and 4%, the “Total Cell Count” value [4] was 244 and 138 and the “Population Apoptotic (%)” value [5] was 94% and 100%. For the same compound, the “Population Fragmented Nuclei (%)” value [5] was 16% and 15%, the “Population Healthy Nuclei (%)” value [5] was 74% and 77% and the “Population Hoechst High Intensity Objects (%)” value [5] was 2% and 1%. The “Population Membrane Permeable-Phenotype (%)” value [5] was 6% and 7%, the “Population Mitochondria Different-Phenotype (%)” value [5] was 2% and 7% and the “Population Mitotic Cells (%)” value [5] was 5% and 0%. For the same compound, the “Population Normal (%)” value [5] was 97% and 98%, the “Population Pyknosed Nuclei (%)” value [5] was 9% and 7% and the “Population Tubulin-Different-Phenotype (%)” value [5] was 2% and 5%. The “Total Cell Count” value [5] was 388 and 266, the “Population Apoptotic (%)” value [6] was 96% and 94% and the “Population Fragmented Nuclei (%)” value [6] was 20% and 15%. The “Population Healthy Nuclei (%)” value [6] was 71% and 76%, the “Population Hoechst High Intensity Objects (%)” value [6] was 1% and 2% and the “Population Membrane Permeable-Phenotype (%)” value [6] was 5%. For the same compound, the “Population Mitochondria Different-Phenotype (%)” value [6] was 2% and 6%, the “Population Mitotic Cells (%)” value [6] was 3% and 5% and the “Population Normal (%)” value [6] was 98% and 97%. The “Population Pyknosed Nuclei (%)” value [6] was 8%, the “Population Tubulin-Different-Phenotype (%)” value [6] was 3% and the “Total Cell Count” value [6] was 341 and 208.

For `Oc1c(CN2CCN(c3ccccn3)CC2)cc(Cl)c2cccnc12`, the “Population Apoptotic (%)” value [1] was 95% and 100%, the “Population Fragmented Nuclei (%)” value [1] was 24% and 16% and the “Population Healthy Nuclei (%)” value [1] was 64% and 78%. The “Population Hoechst High Intensity Objects (%)” value [1] was 1%, the “Population Membrane Permeable-Phenotype (%)” value [1] was 3% and 13% and the “Population Mitochondria Different-Phenotype (%)” value [1] was 1% and 4%. The “Population Mitotic Cells (%)” value [1] was 4% and 0%, the “Population Normal (%)” value [1] was 98% and the “Population Pyknosed Nuclei (%)” value [1] was 10% and 5%. The “Population Tubulin-Different-Phenotype (%)” value [1] was 2% and 8%, the “Total Cell Count” value [1] was 237 and 93 and the “Population Apoptotic (%)” value [2] was 84% and 87%. For the same compound, the “Population Fragmented Nuclei (%)” value [2] was 31% and 18%, the “Population Healthy Nuclei (%)” value [2] was 56% and 68% and the “Population Hoechst High Intensity Objects (%)” value [2] was 2% and 1%. For the same compound, the “Population Membrane Permeable-Phenotype (%)” value [2] was 12% and 6%, the “Population Mitochondria Different-Phenotype (%)” value [2] was 28% and 35% and the “Population Mitotic Cells (%)” value [2] was 15% and 12%. For the same compound, the “Population Normal (%)” value [2] was 97% and 98%, the “Population Pyknosed Nuclei (%)” value [2] was 11% and 13% and the “Population Tubulin-Different-Phenotype (%)” value [2] was 8% and 11%. The “Total Cell Count” value [2] was 229 and 118, the “Population Apoptotic (%)” value [3] was 88% and 100% and the “Population Healthy Nuclei (%)” value [3] was 64% and 87%. For the same compound, the “Population Hoechst High Intensity Objects (%)” value [3] was 1%, the “Population Membrane Permeable-Phenotype (%)” value [3] was 3% and 9% and the “Population Mitochondria Different-Phenotype (%)” value [3] was 2% and 3%. The “Population Mitotic Cells (%)” value [3] was 11% and 0%, the “Population Normal (%)” value [3] was 98% and the “Population Pyknosed Nuclei (%)” value [3] was 6% and 5%. For the same compound, the “Population Tubulin-Different-Phenotype (%)” value [3] was 2% and 7%, the “Total Cell Count” value [3] was 270 and 97 and the “Population Apoptotic (%)” value [4] was 90% and 100%. For the same compound, the “Population Fragmented Nuclei (%)” value [4] was 27% and 29%, the “Population Healthy Nuclei (%)” value [4] was 63% and 58% and the “Population Hoechst High Intensity Objects (%)” value [4] was 4% and 3%. For the same compound, the “Population Membrane Permeable-Phenotype (%)” value [4] was 10% and 9%, the “Population Mitochondria Different-Phenotype (%)” value [4] was 14% and 40% and the “Population Mitotic Cells (%)” value [4] was 9% and 0%. For the same compound, the “Population Normal (%)” value [4] was 95% and 96%, the “Population Pyknosed Nuclei (%)” value [4] was 9% and 12% and the “Population Tubulin-Different-Phenotype (%)” value [4] was 7% and 6%. The “Total Cell Count” value [4] was 238 and 127, the “Population Apoptotic (%)” value [5] was 94% and 87% and the “Population Fragmented Nuclei (%)” value [5] was 25% and 14%. For the same compound, the “Population Healthy Nuclei (%)” value [5] was 67% and 77%, the “Population Hoechst High Intensity Objects (%)” value [5] was 3% and 1% and the “Population Membrane Permeable-Phenotype (%)” value [5] was 6% and 7%. For the same compound, the “Population Mitochondria Different-Phenotype (%)” value [5] was 3% and 1%, the “Population Mitotic Cells (%)” value [5] was 5% and 12% and the “Population Normal (%)” value [5] was 96% and 98%. The “Population Pyknosed Nuclei (%)” value [5] was 7%, the “Population Tubulin-Different-Phenotype (%)” value [5] was 3% and 5% and the “Total Cell Count” value [5] was 276 and 111. For the same compound, the “Population Apoptotic (%)” value [6] was 96% and 100%, the “Population Fragmented Nuclei (%)” value [6] was 32% and 38% and the “Population Healthy Nuclei (%)” value [6] was 57% and 42%. The “Population Hoechst High Intensity Objects (%)” value [6] was 2% and 4%, the “Population Membrane Permeable-Phenotype (%)” value [6] was 11% and 12% and the “Population Mitochondria Different-Phenotype (%)” value [6] was 19% and 41%. The “Population Mitotic Cells (%)” value [6] was 3% and 0%, the “Population Normal (%)” value [6] was 97% and 95% and the “Population Pyknosed Nuclei (%)” value [6] was 10% and 19%. The “Population Tubulin-Different-Phenotype (%)” value [6] was 7% and 8% and the “Total Cell Count” value [6] was 275 and 144.
